Reference: the M2OR odorant receptor database

Assays:
Details in all cases: stereoisomer not certain
OR10A3 (Homo sapiens) = biological target: T1, OR10A3 (Homo sapiens) (UniProt P58181)
T1 sequence (whole entry): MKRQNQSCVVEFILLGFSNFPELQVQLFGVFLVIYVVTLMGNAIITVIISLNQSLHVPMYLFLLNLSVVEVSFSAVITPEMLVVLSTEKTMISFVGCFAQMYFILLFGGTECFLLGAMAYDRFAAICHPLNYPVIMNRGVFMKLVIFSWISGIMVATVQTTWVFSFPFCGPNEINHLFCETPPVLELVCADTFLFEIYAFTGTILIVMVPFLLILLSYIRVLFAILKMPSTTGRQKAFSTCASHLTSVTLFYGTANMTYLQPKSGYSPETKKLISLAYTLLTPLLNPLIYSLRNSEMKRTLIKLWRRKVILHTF
How it was run: (§1)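 Transient luciferase assays in mammalian cell lines were common, though methods varied by source. The values come from published papers and their supplementary material, with extra details from the original authors when needed. Responsive refers to a measured signal the original authors judged statistically different from baseline, and non-responsive (inactive) to the remainder.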

OR10A4 (Homo sapiens) = biological target: T2, OR10A4 (Homo sapiens) (UniProt Q9H209)
T2 sequence (whole entry): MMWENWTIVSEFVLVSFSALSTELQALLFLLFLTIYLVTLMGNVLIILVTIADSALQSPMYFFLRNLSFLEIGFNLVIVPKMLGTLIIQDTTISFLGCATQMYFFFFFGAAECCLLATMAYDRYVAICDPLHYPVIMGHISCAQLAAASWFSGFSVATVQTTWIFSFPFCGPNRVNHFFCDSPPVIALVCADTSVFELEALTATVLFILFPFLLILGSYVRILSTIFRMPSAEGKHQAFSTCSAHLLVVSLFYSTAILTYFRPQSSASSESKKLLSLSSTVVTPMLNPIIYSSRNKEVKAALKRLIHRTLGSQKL
How it was run: as §1

OR10A5 (Homo sapiens) = biological target: T3, OR10A5 (Homo sapiens) (UniProt Q9H207)
T3 sequence (whole entry): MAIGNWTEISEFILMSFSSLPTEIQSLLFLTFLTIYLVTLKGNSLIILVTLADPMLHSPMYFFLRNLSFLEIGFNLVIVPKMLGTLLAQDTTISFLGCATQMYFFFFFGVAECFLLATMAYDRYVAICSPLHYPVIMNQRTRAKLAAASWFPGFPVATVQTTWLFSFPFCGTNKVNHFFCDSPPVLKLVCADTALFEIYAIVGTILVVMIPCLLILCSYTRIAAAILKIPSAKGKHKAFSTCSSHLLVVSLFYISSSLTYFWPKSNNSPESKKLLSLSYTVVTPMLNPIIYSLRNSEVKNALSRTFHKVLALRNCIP
How it was run: as §1

OR10A6 (Homo sapiens) = biological target: T4, OR10A6 (Homo sapiens) (UniProt Q8NH74)
T4 sequence (whole entry): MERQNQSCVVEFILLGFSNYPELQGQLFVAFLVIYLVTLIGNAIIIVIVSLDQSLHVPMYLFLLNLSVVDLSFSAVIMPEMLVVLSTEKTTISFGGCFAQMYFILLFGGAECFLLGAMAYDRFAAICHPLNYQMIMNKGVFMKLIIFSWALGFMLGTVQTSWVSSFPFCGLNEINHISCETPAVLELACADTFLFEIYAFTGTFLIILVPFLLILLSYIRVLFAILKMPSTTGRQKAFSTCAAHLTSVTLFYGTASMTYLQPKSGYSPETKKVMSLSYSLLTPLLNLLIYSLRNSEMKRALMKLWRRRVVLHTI
How it was run: as §1

OR10A7 (Homo sapiens) = biological target: T5, OR10A7 (Homo sapiens) (UniProt Q8NGE5)
T5 sequence (whole entry): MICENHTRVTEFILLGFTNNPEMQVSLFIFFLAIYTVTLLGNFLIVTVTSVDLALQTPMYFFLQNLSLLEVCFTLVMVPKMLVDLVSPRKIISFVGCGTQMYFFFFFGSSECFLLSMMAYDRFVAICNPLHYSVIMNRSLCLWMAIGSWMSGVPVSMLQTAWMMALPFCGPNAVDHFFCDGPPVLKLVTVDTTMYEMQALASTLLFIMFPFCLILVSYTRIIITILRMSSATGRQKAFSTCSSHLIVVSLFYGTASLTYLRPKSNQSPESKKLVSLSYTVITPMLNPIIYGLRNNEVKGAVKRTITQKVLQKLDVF
How it was run: as §1

OR10AD1 (Homo sapiens) = biological target: T6, OR10AD1 (Homo sapiens) (UniProt Q8NGE0)
T6 sequence (whole entry): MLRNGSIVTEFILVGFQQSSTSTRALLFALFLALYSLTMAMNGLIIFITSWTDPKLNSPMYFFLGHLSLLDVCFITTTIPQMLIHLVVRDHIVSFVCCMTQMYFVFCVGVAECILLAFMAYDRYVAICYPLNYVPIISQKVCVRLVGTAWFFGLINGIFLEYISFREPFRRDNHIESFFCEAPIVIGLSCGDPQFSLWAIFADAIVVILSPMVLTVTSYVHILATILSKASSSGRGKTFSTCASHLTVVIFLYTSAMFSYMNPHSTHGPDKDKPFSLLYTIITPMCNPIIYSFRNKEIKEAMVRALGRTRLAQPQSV
How it was run: as §1

OR10AG1 (Homo sapiens) = biological target: T7, OR10AG1 (Homo sapiens) (UniProt Q8NH19)
T7 sequence (whole entry): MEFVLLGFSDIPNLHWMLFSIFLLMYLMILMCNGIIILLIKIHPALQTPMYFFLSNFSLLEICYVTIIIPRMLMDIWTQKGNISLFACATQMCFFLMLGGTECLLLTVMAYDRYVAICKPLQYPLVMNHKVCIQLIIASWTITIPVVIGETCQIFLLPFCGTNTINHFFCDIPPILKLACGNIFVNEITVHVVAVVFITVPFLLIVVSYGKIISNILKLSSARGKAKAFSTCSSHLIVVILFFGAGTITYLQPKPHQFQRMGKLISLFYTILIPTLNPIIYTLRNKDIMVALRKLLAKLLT
How it was run: as §1

OR10C1 (Homo sapiens) = biological target: T8, OR10C1 (Homo sapiens) (UniProt Q96KK4)
T8 sequence (whole entry): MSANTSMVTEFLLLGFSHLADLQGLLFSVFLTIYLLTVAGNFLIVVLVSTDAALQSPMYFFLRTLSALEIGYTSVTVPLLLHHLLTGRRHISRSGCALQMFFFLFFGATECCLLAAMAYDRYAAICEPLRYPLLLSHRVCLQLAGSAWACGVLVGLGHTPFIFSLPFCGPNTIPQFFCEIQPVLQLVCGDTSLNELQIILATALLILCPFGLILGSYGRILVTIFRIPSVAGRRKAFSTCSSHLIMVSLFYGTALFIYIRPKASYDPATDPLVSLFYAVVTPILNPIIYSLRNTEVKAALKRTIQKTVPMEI
How it was run: as §1

OR10D3 (Homo sapiens) = biological target: T9, OR10D3 (Homo sapiens) (UniProt Q8NH80)
T9 sequence (whole entry): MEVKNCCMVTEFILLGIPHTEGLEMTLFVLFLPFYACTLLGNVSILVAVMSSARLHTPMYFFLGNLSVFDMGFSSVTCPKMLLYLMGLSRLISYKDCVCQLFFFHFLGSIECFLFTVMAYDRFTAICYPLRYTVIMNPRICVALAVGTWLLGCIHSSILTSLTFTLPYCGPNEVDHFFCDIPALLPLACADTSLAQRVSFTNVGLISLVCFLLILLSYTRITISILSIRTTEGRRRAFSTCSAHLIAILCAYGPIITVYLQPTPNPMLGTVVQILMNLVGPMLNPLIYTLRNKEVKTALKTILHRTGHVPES
How it was run: as §1

Measured: odorant receptor agonist call;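 also: active if original authors judged signal statistically different from baseline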

Cc1cnc(C)c(C)n1
inactive: all assays above
